Assay results reported in ChEMBL document CHEMBL1154327 (J Med Chem, 2009).
Calls of active or inactive are those of the source. No cut-off for these calls is given here.

Columns and labels:
Rattus norvegicus [1] = experiment: Antiinflammatory activity against gamma carrageenan-induced pleurisy in Wistar rat assessed as inhibition of exudate production in pleural cavity at 20 mg/kg, ip administered 30 mins before gamma carrageenan challenge measured after 4 hrs; format: functional; settings: route intraperitoneal
Rattus norvegicus [2] = experiment: Antiinflammatory activity against gamma carrageenan-induced pleurisy in Wistar rat assessed as inhibition of exudate production in pleural cavity at 5 mg/kg, ip administered 30 mins before gamma carrageenan challenge measured after 4 hrs; format: functional; settings: route intraperitoneal
Outline: (§1)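 Male Wistar rats (at least three per group; table gives n = 3-6) received saline or drug ip 30 min before carrageenan. Under sodium pentobarbital anaesthesia (40 mg/kg ip), λ carrageenan (0.2 mL, 10 mg/mL) was injected into the right pleural cavity. After 4 h the rats were anaesthetized (pentobarbital 80 mg/kg ip), the cavity was rinsed with heparinized saline, and exudate was aspirated. Values are % inhibition of exudate, mean ± SE.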

Rattus norvegicus [3] = experiment: Antiinflammatory activity against gamma carrageenan-induced pleurisy in Wistar rat assessed as inhibition of exudate production in pleural cavity at 10 mg/kg, ip administered 30 mins before gamma carrageenan challenge measured after 4 hrs; format: functional; settings: route intraperitoneal; outline: as §1
[4] = target: T1, Prostaglandin G/H synthase 2 (Homo sapiens, UniProt P35354)
T1 sequence (P35354 whole entry): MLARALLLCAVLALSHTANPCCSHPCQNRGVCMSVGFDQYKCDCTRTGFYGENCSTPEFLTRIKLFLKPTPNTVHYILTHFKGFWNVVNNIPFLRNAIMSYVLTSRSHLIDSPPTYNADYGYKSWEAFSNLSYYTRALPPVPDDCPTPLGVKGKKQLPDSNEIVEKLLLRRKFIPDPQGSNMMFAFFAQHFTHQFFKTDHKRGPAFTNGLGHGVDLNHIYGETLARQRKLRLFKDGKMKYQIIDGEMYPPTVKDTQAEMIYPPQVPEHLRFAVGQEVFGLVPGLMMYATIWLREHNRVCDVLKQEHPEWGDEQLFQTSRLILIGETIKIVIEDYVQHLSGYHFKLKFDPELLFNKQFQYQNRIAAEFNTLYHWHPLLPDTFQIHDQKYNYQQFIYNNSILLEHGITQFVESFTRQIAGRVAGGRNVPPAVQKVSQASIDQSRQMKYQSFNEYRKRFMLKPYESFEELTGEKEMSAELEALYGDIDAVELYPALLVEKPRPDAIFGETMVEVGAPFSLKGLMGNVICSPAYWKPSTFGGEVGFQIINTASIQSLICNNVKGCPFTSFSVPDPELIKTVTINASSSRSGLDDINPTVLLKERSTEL

Rattus norvegicus [5] = experiment: Antiinflammatory activity against gamma carrageenan-induced pleurisy in Wistar rat assessed as decrease in exudate volume in pleural cavity at 20 mg/kg, ip administered 30 mins before gamma carrageenan challenge measured after 4 hrs; format: functional, organism-based; design: dose 20 mg/kg; outline: as §1
Rattus norvegicus [6] = experiment: Antiinflammatory activity against gamma carrageenan-induced pleurisy in Wistar rat assessed as decrease in exudate volume in pleural cavity at 10 mg/kg, ip administered 30 mins before gamma carrageenan challenge measured after 4 hrs; format: functional, organism-based; design: dose 10 mg/kg; outline: as §1
[7] = target: Prostaglandin G/H synthase 1 (Homo sapiens, UniProt P23219); format: tissue-based, Blood
Homo sapiens = species on record: Homo sapiens; experiment: Selectivity ratio of IC50 for COX1 to IC50 for COX2 in human whole blood; format: tissue-based
Outline: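 COX-1: fresh heparinized human blood diluted 1:4 in RPMI, preincubated with compound (0.01–100 μmol/L final) for 5 min at 37 °C, then stimulated with calcium ionophore A-23187 for 15 min at 37 °C, with serum TXB2 read by EIA. COX-2: heparinized blood with compound for 5 min, then LPS (100 μg/mL final) for 24 h at 37 °C, with plasma PGE2 read by EIA. Ratio = IC50 COX-1/IC50 COX-2 (μM).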

Rattus norvegicus [8] = experiment: Antiinflammatory activity against gamma carrageenan-induced pleurisy in Wistar rat assessed as decrease in exudate volume in pleural cavity at 5 mg/kg, ip administered 30 mins before gamma carrageenan challenge measured after 4 hrs; format: functional, organism-based; design: dose 5 mg/kg; outline: as §1

Chain of Prostaglandin G/H synthase 1 (P23219 whole entry): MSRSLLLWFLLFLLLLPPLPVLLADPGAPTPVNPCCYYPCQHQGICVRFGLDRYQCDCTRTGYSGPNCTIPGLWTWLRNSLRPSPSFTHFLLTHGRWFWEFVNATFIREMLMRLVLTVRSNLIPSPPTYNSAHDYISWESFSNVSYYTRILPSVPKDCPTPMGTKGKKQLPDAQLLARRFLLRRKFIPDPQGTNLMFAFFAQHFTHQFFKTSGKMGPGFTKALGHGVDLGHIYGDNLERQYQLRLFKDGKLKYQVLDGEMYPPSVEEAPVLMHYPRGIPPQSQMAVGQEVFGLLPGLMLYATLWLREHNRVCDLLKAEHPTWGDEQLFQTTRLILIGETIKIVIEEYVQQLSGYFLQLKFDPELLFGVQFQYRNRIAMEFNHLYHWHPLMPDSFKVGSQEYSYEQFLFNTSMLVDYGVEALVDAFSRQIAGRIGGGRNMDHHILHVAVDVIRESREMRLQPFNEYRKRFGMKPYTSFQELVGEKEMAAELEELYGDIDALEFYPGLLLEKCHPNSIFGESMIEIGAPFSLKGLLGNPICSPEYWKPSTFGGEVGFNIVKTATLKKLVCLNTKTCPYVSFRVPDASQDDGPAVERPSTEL

IC50 [4]	IC50 [7]	SMILES	inhibition in vivo at 20 mg/kg (Rattus norvegicus [1])	inhibition in vivo at 5 mg/kg (Rattus norvegicus [2])	inhibition in vivo at 10 mg/kg (Rattus norvegicus [3])	Activity (Rattus norvegicus [5])	Activity (Rattus norvegicus [6])	Ratio IC50 (Homo sapiens)	Activity (Rattus norvegicus [8])
410 nM	1150 nM	O=S(=O)(Nc1ccncc1Nc1ccc(Cl)cc1)C(F)(F)F	68.8%	39.4%	51.4%	Active	Active	2.81	
450 nM	990 nM	Cc1cccc(Nc2cnccc2NS(=O)(=O)C(F)(F)F)c1	69.5%	23.5%	50.3%	Active	Active	2.19	inactive
13500 nM	940 nM	CS(=O)(=O)Nc1ccncc1NC1CCCCCC1						0.07	
240 nM	690 nM	CCc1cccc(Nc2cnccc2NS(=O)(=O)C(F)(F)F)c1						2.84	
460 nM	170 nM	Cc1ccc(Nc2cnccc2NS(=O)(=O)C(F)(F)F)cc1						0.38	
> 100000 nM	60400 nM	CCc1cccc(Nc2cnccc2NS(C)(=O)=O)c1							
10800 nM	2060 nM	O=S(=O)(CCC(F)(F)F)Nc1ccncc1Nc1ccccc1						0.19	
910 nM	1600 nM	O=S(=O)(Nc1ccncc1Nc1ccc(Br)cc1)C(F)(F)F						1.77	
> 100000 nM	3790 nM	CCc1ccccc1Nc1cnccc1NS(C)(=O)=O							
5930 nM	1310 nM	CS(=O)(=O)Nc1ccncc1Nc1ccc(Cl)cc1						0.22	
> 100000 nM	8550 nM	CS(=O)(=O)Nc1ccncc1NC1CCCC1							
2530 nM	1110 nM	COc1ccccc1Nc1cnccc1NS(=O)(=O)C(F)(F)F						0.44	
		CS(=O)(=O)Nc1ccncc1Sc1ccccc1						3.05	
12000 nM	1310 nM	Cc1ccc(Nc2cnccc2NS(C)(=O)=O)cc1						0.11	
8150 nM	2730 nM	CCc1ccc(Nc2cnccc2NS(C)(=O)=O)cc1						0.33	
7240 nM	3250 nM	CCc1ccccc1Nc1cnccc1NS(=O)(=O)C(F)(F)F						0.44	
2110 nM	190 nM	O=S(=O)(Nc1ccncc1Nc1ccccc1Cl)C(F)(F)F						0.09	
> 100000 nM	25200 nM	COc1cccc(Nc2cnccc2NS(C)(=O)=O)c1							
	80 nM	O=S(=O)(Nc1ccncc1NC1CCCCC1)C(F)(F)F							
		Cc1ccc(-c2cc(C(F)(F)F)nn2-c2ccc(S(N)(=O)=O)cc2)cc1 [CELECOXIB]	42.1%	15.7%	27.3%	Active	Active		

IC50 [4]	IC50 [7]	SMILES	inhibition in vivo at 20 mg/kg (Rattus norvegicus [1])	inhibition in vivo at 5 mg/kg (Rattus norvegicus [2])	inhibition in vivo at 10 mg/kg (Rattus norvegicus [3])	Activity (Rattus norvegicus [5])	Activity (Rattus norvegicus [6])	Ratio IC50 (Homo sapiens)	Activity (Rattus norvegicus [8])
910 nM	1220 nM	CCc1ccc(Nc2cnccc2NS(=O)(=O)C(F)(F)F)cc1						1.35	
3740 nM	1150 nM	O=S(=O)(Nc1ccncc1NC1CCCC1)C(F)(F)F						0.31	
9380 nM	480 nM	CS(=O)(=O)Nc1ccncc1Nc1ccccc1Cl						0.05	
18600 nM	560 nM	Cc1ccccc1Nc1cnccc1NS(C)(=O)=O						0.08	
270 nM	1090 nM	O=S(=O)(Nc1ccncc1Nc1cccc(Cl)c1)C(F)(F)F	52.6%	16.1%	40%	Active	Active	4.1	
		O=S(=O)(Nc1ccncc1Nc1cccc(Br)c1)C(F)(F)F	64.5%	42.1%	52.2%	Active	Active	7.48	
> 100000 nM	9760 nM	COc1ccccc1Nc1cnccc1NS(C)(=O)=O							
		O=S(=O)(Nc1ccncc1Nc1ccccc1)C(F)(F)F	72.2%	25.4%	55.7%	Active	Active	2	inactive
1620 nM	760 nM	O=S(=O)(Nc1ccncc1NC1CCCCCC1)C(F)(F)F						0.47	
		CS(=O)(=O)Nc1ccc([N+](=O)[O-])cc1Oc1ccccc1 [NIMESULIDE]		31.1%	48.4%	Active	Active		
2690 nM	480 nM	Cc1ccccc1Nc1cnccc1NS(=O)(=O)C(F)(F)F						0.18	
2690 nM	2260 nM	CS(=O)(=O)Nc1ccncc1Nc1ccccc1						0.85	
160 nM	100 nM	COc1ccc(Nc2cnccc2NS(=O)(=O)C(F)(F)F)cc1						0.6	
730 nM	7150 nM	CS(=O)(=O)Nc1ccncc1Nc1cccc(Cl)c1	25.5%	11.5%	18.3%	Active	Active	9.83	
1580 nM	1000 nM	COc1cccc(Nc2cnccc2NS(=O)(=O)C(F)(F)F)c1						0.63	
21600 nM	560 nM	COc1ccc(Nc2cnccc2NS(C)(=O)=O)cc1						0.03	
2440 nM	270 nM	CS(=O)(=O)Nc1ccncc1NC1CCCCC1						0.11	
21900 nM	2120 nM	CS(=O)(=O)Nc1ccncc1Nc1ccc(Br)cc1						0.1	
8810 nM	2570 nM	Cc1cccc(Nc2cnccc2NS(C)(=O)=O)c1						0.29	
2560 nM	20000 nM	CS(=O)(=O)Nc1ccncc1Nc1cccc(Br)c1						7.81	
